Data taken from ChEMBL document CHEMBL1926538, “3,5-Disubstituted-thiazolidine-2,4-dione analogs as anticancer agents: design, synthesis and biological characterization” (Eur J Med Chem, 2012).
The source made the active and inactive calls. The calls are words filed in the database; no cut-off is given here.

How the values were obtained:
[1] = test system: U-937; assay: Cell cycle arrest in human U937 cells assessed as decrease in S-phase population after 24 hrs by propidium iodide staining-based flow cytometric analysis in presence of MEK inhibitor PD184352; type: functional
Method in brief: (§1)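 Cells cultured in RPMI 1640 with 10% FBS and treated 24 h at the indicated concentrations. Stained with propidium iodide for 4 h at 4 °C in the dark. Flow cytometry gave the percentage of cells in G₀/G₁, S, G₂/M and sub-G₁ phases.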

[2] = test system: U-937; assay: Cell cycle arrest in human U937 cells assessed as accumulation at G2/M-phase after 24 hrs by propidium iodide staining-based flow cytometric analysis in presence of MEK inhibitor PD184352; type: functional; method in brief: as §1
[3] = test system: U-937; assay: Growth inhibition of human U937 cells after 24 hrs by MTS assay; type: functional, cell-based; settings: U-937, 24 h
Method in brief: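 Cells in RPMI 1640 with 10% heat-inactivated FBS, seeded 2 × 10⁴ cells/well and exposed 24 h. MTS reagent added, then 1 h further incubation at 37 °C, 5% CO₂. Formazan absorbance read at 490 nm. Viability expressed as percentage of untreated controls.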

[4] = target: RAF proto-oncogene serine/threonine-protein kinase (Homo sapiens) (UniProt P04049); assay: Inhibition of raf-mediated MEK phosphorylation in human U937 cells at 0.3 to 30 uM after 1 hr by Western blot analysis; type: cell-based; settings: U-937
Sequence of RAF proto-oncogene serine/threonine-protein kinase (Homo sapiens) (P04049 whole entry): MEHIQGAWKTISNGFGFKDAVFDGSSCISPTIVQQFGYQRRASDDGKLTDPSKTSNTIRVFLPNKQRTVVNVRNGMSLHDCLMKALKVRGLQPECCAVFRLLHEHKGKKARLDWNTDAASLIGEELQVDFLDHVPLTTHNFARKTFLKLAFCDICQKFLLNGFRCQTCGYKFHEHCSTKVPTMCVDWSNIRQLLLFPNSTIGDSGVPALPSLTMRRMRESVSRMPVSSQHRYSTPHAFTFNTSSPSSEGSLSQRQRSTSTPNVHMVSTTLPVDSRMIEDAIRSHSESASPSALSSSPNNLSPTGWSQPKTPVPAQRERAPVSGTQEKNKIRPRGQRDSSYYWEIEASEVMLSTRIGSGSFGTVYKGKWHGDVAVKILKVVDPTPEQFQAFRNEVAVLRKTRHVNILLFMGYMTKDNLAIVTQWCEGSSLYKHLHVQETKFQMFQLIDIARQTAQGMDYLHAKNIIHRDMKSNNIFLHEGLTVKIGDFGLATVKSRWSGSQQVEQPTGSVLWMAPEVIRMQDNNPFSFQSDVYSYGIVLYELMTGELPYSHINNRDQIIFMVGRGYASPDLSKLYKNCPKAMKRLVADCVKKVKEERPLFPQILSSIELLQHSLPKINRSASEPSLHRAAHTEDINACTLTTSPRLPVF
Method in brief: (§2)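 Cells in RPMI 1640 with 10% heat-inactivated FBS, 37 °C, 5% CO2; treated in growing medium (DU145 24 h; U937 1 h at 5 × 10⁵/mL). Lysed by sonication in SDS sample buffer with protease inhibitors plus 1 mM orthovanadate and pyrophosphate, boiled 5 min. Blots blocked in 5% milk, primary antibodies 1:1000 overnight at 4 °C, HRP secondary 1:2000, chemiluminescence; α-tubulin loading control.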

[5] = target: RAF proto-oncogene serine/threonine-protein kinase (Homo sapiens) (UniProt P04049); assay: Inhibition of raf-mediated ERK phosphorylation in human U937 cells at 0.3 to 30 uM after 1 hr by Western blot analysis; type: cell-based; settings: U-937; method in brief: as §2
[6] = test system: U-937; assay: Inhibition of PI3K-mediated Akt phosphorylation in human U937 cells at 0.3 to 30 uM after 1 hr by Western blot analysis; type: cell-based
[7] = test system: U-937; assay: Growth inhibition of human U937 cells at 320 uM after 72 hrs by MTS assay; type: functional, cell-based
Method in brief: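 U937 cells exposed 72 h, with or without AICA 320 µM, then MTS added. Absorbance read at 490 nm, expressed as percentage of untreated controls. Data are mean percentage viability, n = 6, error bars SEM.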

| Structure (SMILES) | IC50 [3] | further results |
| --- | --- | --- |
| O=C(NOCC1CC1)c1ccc(F)c(F)c1Nc1ccc(I)cc1Cl | – | Activity [1]: Active; Activity [2]: Active |
| NCCN1C(=O)c2ccc(Cc3ccccc3)cc2C1=O | > 30 µM | – |
| CS(=O)(=O)Nc1ccc(CC/C=C2\SC(=O)N(CCN)C2=O)cc1 | > 30 µM | – |
| NCCN1C(=O)S/C(=C\CCc2c[nH]c3ccccc23)C1=O | 29.5 µM | – |
| O=C1S/C(=C\CCc2ccccc2)C(=O)N1CCN1CCOCC1 | > 30 µM | – |
| NCCN1C(=O)S/C(=C\CCc2ccccc2)C1=O | 10.4 µM | inhibition [4]: inactive; inhibition [5]: inactive; inhibition [6]: inactive |
| CCOc1ccccc1CC/C=C1\SC(=O)N(CCN)C1=O | 11.3 µM | – |
| O=C(O)CN1C(=O)S/C(=C\CCc2ccccc2)C1=O | > 30 µM | – |
| CC/C=C1\SC(=O)N(CCN)C1=O | > 30 µM | – |
| NCCN1C(=O)S/C(=C\CCC2CC2)C1=O | 14.1 µM | – |
| NCCN1C(=O)S/C(=C\CCc2ccc([N+](=O)[O-])cc2)C1=O | > 30 µM | – |
| NCCN1C(=O)S/C(=C\CCc2ccc(Cl)cc2)C1=O | 21.2 µM | – |
| NC(=O)c1[nH]cnc1N | – | growth inhibition (GI) [7]: inactive |
| NCCN1C(=O)S/C(=C\CCc2cccc([N+](=O)[O-])c2)C1=O | 24.4 µM | – |
| NCCN1C(=O)S/C(=C\CCc2ccc(S(N)(=O)=O)cc2)C1=O | > 30 µM | – |

More lines, main results first:

| IC50 [3] | Structure (SMILES) | further results |
| --- | --- | --- |
| 9.4 µM | COc1ccc(CC/C=C2\SC(=O)N(CCN)C2=O)cc1 | – |
| > 30 µM | NCCN1C(=O)SC(CCCc2ccccc2)C1=O (racemic) | inhibition [4]: inactive; inhibition [5]: inactive; inhibition [6]: inactive |
| 10 µM | CCOc1cccc(CC/C=C2\SC(=O)N(CCN)C2=O)c1 | – |
| 11.3 µM | O=C1S/C(=C\CCc2ccccc2)C(=O)N1CCO | – |
| > 30 µM | NCCN1C(=O)S/C(=C\CCc2cccnc2)C1=O | – |
| 9.6 µM | CCOc1ccc(CC/C=C2\SC(=O)N(CCN)C2=O)cc1 | – |
| 27.7 µM | NCCN1C(=O)S/C(=C\CCc2ccc3[nH]ccc3c2)C1=O | – |
